Activity calls are given as the source filed them. The calls are words filed in the database; no cut-off is given here. Bridge positions count the residues as written; N and C are the ends. Peptide text beside a SMILES is read from it.
Assays:
Prothrombin [1] = molecular target: T1, Prothrombin (Homo sapiens, UniProt P00734); test: Inhibition of alpha-thrombin (unknown origin) using Ac-ATPRpNA substrate by spectrophotometry method
How it was run: (§1)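 Inhibition constants were measured in 0.1 M Tris pH 8.0, 0.1 M NaCl, 0.005% Triton X-100 with 100 µM peptide-pNA substrate. Protease-specific additives were also included. Absorbance at 405 nm was read every 10 s over 300 s. Rates were compared with no-inhibitor controls, and Morrison Ki was fitted by non-linear regression.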

Plasminogen [2] = molecular target: T2, Plasminogen (Homo sapiens, UniProt P00747); test: Inhibition of plasmin (unknown origin) using Ac-RM(O2)YRpNA substrate by spectrophotometry method; how it was run: as §1
T2 sequence (P00747 97-580 limits assumed): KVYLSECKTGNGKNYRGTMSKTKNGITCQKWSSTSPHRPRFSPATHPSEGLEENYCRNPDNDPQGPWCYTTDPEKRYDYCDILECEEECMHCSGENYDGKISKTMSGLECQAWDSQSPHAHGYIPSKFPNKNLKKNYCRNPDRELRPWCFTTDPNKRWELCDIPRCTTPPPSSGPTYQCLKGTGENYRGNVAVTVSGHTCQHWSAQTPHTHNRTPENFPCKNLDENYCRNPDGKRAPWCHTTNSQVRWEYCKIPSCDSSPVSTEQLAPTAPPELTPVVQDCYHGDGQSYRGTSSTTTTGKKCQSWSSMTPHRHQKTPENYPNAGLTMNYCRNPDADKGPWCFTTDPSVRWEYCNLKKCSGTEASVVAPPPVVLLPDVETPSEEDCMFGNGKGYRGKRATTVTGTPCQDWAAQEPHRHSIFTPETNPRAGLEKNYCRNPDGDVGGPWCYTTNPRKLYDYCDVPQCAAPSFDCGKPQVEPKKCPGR
T2 sequence (P00747 581-810 limits assumed): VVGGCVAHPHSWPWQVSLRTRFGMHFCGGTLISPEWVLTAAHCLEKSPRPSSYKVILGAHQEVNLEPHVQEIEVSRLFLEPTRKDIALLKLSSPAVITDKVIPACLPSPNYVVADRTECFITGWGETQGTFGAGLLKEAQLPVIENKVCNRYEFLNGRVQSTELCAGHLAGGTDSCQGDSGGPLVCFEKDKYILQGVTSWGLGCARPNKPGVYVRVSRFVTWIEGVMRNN

Trypsin [3] = molecular target: T3, Trypsin (Homo sapiens, UniProt P07477+P07478+P35030); test: Inhibition of beta-trypsin (unknown origin) using Bz-FVRpNA substrate by spectrophotometry method; type: protein assay; how it was run: as §1
Kallikrein-4 [4] = molecular target: T4, Kallikrein-4 (Homo sapiens, UniProt Q9Y5K2); test: Inhibition of KLK4 (unknown origin) expressed in Sf9 cells using FVQRpNA substrate by spectrophotometry method; how it was run: as §1
T4 sequence (Q9Y5K2 whole entry): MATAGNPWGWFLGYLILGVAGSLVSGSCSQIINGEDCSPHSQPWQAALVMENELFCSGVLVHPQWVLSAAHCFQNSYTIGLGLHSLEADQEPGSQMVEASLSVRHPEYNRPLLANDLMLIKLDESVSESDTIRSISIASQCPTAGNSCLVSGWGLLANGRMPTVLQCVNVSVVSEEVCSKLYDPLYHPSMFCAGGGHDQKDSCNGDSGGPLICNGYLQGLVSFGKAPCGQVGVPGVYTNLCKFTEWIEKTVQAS

Kallikrein-5 = molecular target: T5, Kallikrein-5 (Homo sapiens, UniProt Q9Y337); test: Inhibition of KLK5 (unknown origin) expressed in Pichia pastoris X33 using Ac-YRSR-pNA by spectrophotometry method; how it was run: as §1
T5 sequence (Q9Y337 whole entry): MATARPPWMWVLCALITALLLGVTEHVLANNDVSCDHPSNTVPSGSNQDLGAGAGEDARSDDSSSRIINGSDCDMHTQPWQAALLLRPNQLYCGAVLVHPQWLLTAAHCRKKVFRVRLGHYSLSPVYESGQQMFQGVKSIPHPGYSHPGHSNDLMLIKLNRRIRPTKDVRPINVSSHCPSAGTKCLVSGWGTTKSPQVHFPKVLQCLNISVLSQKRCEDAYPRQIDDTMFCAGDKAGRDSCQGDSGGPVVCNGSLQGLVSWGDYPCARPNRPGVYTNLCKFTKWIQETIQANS

Kallikrein-4 [5] = molecular target: T4, Kallikrein-4; test: Inhibition of KLK4 (unknown origin) expressed in Sf9 cells at 25 nM using FVQRpNA substrate by spectrophotometry method
[6] = molecular target: Coagulation factor XI (Homo sapiens) (UniProt P03951); test: Inhibition of factor 11a (unknown origin) at 10 uM using Bz-FVRpNA substrate by spectrophotometry method
Coagulation factor XI (Homo sapiens), sequence (P03951 19-387 limits assumed): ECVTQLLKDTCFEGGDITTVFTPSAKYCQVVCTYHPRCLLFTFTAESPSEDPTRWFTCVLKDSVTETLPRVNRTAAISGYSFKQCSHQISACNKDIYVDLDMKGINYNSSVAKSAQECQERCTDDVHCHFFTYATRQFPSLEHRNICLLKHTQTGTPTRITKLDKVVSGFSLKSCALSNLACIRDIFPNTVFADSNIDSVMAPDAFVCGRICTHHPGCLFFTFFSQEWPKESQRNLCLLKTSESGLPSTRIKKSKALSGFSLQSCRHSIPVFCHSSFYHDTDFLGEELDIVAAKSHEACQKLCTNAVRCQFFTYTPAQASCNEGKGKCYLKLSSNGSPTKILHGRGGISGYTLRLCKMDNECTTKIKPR
Coagulation factor XI (Homo sapiens), sequence (P03951 388-625 limits assumed): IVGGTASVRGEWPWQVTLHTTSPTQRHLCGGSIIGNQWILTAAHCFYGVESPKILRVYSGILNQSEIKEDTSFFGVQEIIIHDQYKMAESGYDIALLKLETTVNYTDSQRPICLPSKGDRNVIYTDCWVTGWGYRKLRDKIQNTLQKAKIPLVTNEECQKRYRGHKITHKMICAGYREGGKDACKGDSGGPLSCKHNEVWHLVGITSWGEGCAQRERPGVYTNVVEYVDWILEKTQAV

[7] = molecular target: T6, Suppressor of tumorigenicity 14 protein (Homo sapiens) (UniProt Q9Y5Y6); test: Inhibition of matriptase (unknown origin) at 10 uM using Ac-RQFRpNA substrate by spectrophotometry method
T6 sequence (whole entry): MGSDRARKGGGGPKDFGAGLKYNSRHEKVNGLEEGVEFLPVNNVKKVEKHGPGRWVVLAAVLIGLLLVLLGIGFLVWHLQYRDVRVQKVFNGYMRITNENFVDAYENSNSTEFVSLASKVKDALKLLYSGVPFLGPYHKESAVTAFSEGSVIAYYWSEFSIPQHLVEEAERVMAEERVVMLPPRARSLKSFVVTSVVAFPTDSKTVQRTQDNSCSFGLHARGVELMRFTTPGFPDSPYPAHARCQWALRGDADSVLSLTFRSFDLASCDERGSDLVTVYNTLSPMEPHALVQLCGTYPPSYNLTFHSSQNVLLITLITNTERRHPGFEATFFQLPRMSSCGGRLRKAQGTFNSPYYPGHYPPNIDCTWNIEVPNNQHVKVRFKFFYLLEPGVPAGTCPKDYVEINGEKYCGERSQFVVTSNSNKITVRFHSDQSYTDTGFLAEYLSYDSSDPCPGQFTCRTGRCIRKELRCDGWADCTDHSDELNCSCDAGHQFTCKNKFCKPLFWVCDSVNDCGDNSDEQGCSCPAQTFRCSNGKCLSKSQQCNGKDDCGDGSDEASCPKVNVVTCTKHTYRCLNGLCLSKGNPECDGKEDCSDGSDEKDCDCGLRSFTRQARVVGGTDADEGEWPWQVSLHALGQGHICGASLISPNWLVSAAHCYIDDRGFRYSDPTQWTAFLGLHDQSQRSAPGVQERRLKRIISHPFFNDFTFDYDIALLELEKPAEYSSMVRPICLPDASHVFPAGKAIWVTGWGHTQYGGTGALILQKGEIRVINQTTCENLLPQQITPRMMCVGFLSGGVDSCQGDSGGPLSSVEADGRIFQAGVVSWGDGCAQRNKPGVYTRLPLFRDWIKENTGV

[8] = molecular target: Coagulation factor X (Homo sapiens) (UniProt P00742); test: Inhibition of factor 10a (unknown origin) at 50 uM using Ac-QRSRpNA substrate by spectrophotometry method
Coagulation factor X (Homo sapiens), sequence (P00742 41-179 limits assumed): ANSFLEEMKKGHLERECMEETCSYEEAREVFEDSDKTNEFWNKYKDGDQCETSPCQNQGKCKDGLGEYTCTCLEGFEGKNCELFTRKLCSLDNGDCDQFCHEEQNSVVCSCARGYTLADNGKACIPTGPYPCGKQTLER
Coagulation factor X (Homo sapiens), sequence (P00742 235-488 limits assumed): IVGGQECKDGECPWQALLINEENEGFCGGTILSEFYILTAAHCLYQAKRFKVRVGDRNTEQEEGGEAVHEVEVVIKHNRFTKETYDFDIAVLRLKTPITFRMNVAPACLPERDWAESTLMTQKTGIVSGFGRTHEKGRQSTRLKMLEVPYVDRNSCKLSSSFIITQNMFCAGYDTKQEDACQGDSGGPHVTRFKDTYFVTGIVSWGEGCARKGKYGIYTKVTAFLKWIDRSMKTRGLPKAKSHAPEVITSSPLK

[9] = molecular target: Serine protease 1 (Homo sapiens) (UniProt P07477); test: Inhibition of beta-trypsin (unknown origin) at 25 nM using Bz-FVRpNA substrate by spectrophotometry method
Serine protease 1 (Homo sapiens), sequence (P07477 whole entry): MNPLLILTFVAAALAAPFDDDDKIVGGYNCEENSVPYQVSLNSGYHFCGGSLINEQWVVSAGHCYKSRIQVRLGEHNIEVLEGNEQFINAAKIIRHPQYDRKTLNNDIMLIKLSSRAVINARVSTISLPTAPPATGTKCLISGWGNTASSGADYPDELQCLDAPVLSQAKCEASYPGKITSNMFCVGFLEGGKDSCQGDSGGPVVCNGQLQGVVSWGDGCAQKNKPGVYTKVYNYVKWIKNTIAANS

[10] = molecular target: T7, Coagulation factor XII (Homo sapiens) (UniProt P00748); test: Inhibition of factor 12a-alpha (unknown origin) at 10 uM using Ac-QRFRpNA substrate by spectrophotometry method
T7 sequence (whole entry): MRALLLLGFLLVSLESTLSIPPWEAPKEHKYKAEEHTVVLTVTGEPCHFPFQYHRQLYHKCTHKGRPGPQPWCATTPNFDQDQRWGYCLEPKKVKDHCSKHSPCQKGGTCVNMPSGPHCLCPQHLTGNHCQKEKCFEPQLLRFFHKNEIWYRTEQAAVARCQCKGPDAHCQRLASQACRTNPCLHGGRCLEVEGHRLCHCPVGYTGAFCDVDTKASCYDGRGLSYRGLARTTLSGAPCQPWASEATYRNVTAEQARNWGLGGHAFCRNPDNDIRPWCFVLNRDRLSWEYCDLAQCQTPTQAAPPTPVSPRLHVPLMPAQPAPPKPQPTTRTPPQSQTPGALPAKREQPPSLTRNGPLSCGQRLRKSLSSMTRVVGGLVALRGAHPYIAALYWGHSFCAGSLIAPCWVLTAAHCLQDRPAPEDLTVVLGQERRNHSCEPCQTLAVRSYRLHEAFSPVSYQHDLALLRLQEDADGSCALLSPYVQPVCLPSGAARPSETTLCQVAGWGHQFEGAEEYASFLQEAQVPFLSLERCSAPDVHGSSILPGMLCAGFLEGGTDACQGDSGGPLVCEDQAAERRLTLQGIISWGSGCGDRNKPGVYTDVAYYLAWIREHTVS

Kallikrein-7 [11] = molecular target: T8, Kallikrein-7 (Homo sapiens, UniProt P49862); test: Inhibition of KLK7 (unknown origin) expressed in Pichia pastoris X33 using KHLY-pNA substrate by spectrophotometry method; how it was run: as §1
Target sequence in this assay (P49862 whole entry): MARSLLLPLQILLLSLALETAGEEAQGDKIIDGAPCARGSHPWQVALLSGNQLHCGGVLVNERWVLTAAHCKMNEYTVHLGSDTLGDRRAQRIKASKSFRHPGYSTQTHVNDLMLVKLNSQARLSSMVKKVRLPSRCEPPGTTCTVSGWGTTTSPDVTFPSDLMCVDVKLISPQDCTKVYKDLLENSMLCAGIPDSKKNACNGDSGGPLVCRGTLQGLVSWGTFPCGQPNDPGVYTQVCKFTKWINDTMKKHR

Plasminogen [12] = molecular target: T2, Plasminogen; test: Inhibition of plasmin (unknown origin) at 50 uM using Ac-RM(O2)YRpNA substrate by spectrophotometry method
Trypsin [13] = molecular target: T3, Trypsin; test: Inhibition of trypsin (unknown origin); type: protein assay
Homo sapiens = organism: Homo sapiens; test: Inhibition of alpha chymotrypsin (unknown origin) at 25 uM using Ac-GRPY-pNA by spectrophotometry method
[14] = molecular target: Kallikrein-5 (Homo sapiens) (UniProt Q9Y337); test: Inhibition of KLK5 (unknown origin) expressed in Pichia pastoris X33 at 50 nM using Ac-YRSR-pNA by spectrophotometry method
Kallikrein-7 [15] = molecular target: T8, Kallikrein-7; test: Inhibition of KLK7 (unknown origin) expressed in Pichia pastoris X33 at 200 nM using KHLY-pNA substrate by spectrophotometry method
Target sequence in this assay (P49862 30-253 limits assumed): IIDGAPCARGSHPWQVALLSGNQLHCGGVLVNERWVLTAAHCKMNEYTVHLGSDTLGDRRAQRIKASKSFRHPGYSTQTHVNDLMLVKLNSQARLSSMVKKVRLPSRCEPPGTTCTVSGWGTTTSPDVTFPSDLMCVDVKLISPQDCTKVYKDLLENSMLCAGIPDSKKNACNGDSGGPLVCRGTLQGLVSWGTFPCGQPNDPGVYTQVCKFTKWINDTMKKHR

Prothrombin [16] = molecular target: T1, Prothrombin; test: Inhibition of alpha-thrombin (unknown origin) at 25 uM using Ac-ATPRpNA substrate by spectrophotometry method

Row | Structure (SMILES) | Ki (Prothrombin [1]) | Ki (Plasminogen [2]) | Ki (Trypsin [3]) | Ki (Kallikrein-5) | inhibition (Kallikrein-4 [5]) | inhibition [7] | also measured
1 | C[C@@H](O)[C@@H]1NC(=O)[C@@H](NC(=O)[C@H](CCCNC(=N)N)NC(=O)CN)CSSC[C@@H](C(=O)N[C@@H](Cc2cnc[nH]2)C(=O)O)NC(=O)[C@H](CCCNC(=N)N)NC(=O)[C@@H]2CCCN2C(=O)[C@@H]2CCCN2C(=O)[C@H](CC(=O)O)NC(=O)[C@H](CO)NC(=O)[C@H](CCCCN)NC1=O (H-GRCTKSDPPRCH-OH; disulfide 3-11) | > 50000 nM | 17100 nM | 2830 nM |  |  |  | 
2 | CC[C@H](C)[C@@H]1NC(=O)[C@@H]2CSSC[C@H](NC(=O)[C@H]([C@@H](C)CC)NC(=O)[C@@H]3CCCN3C(=O)[C@@H]3CCCN3C(=O)[C@H](CCCCN)NC(=O)[C@H](CO)NC(=O)[C@H](CCCNC(=N)N)NC1=O)C(=O)N[C@@H](CC(N)=O)C(=O)N1CCC[C@H]1C(=O)N[C@@H](CC(N)=O)C(=O)NCC(=O)N[C@@H](Cc1c[nH]c3ccccc13)C(=O)N2 (cyclo(CIRSKPPICNPNGW); disulfide 1-9) |  |  | 3200 nM | > 50000 nM |  |  | Ki (Kallikrein-4 [4]): 19.9 nM
3 | CC[C@H](C)[C@@H]1NC(=O)[C@@H]2CCCN2C(=O)[C@@H]2CCCN2C(=O)[C@H](CC(=O)O)NC(=O)[C@H](CO)NC(=O)[C@H](CCCNC(=N)N)NC(=O)[C@H]([C@@H](C)O)NC(=O)[C@@H]2CSSC[C@H](NC1=O)C(=O)N[C@@H](CC(N)=O)C(=O)N1CCC[C@H]1C(=O)N[C@@H](CC(N)=O)C(=O)NCC(=O)N[C@@H]([C@@H](C)O)C(=O)N2 (cyclo(CNPNGTCTRSDPPI); disulfide 1-7) |  |  |  |  | inactive | 29% | inhibition [6]: 34%; inhibition [8]: 31%; inhibition [9]: inactive
4 | CC[C@H](C)[C@@H]1NC(=O)[C@@H]2CCCN2C(=O)[C@@H]2CCCN2C(=O)[C@H](CC(N)=O)NC(=O)[C@H](CO)NC(=O)[C@H](CCCNC(=N)N)NC(=O)[C@H]([C@@H](C)O)NC(=O)[C@@H]2CSSC[C@H](NC1=O)C(=O)N[C@@H](CC(N)=O)C(=O)N1CCC[C@H]1C(=O)N[C@@H](CC(N)=O)C(=O)NCC(=O)N[C@@H]([C@@H](C)O)C(=O)N2 (cyclo(CNPNGTCTRSNPPI); disulfide 1-7) |  |  |  | 5.2 nM | Active | 37% | inhibition [14]: 93%; inhibition (Kallikrein-7 [15]): 97%; Ki (Kallikrein-7 [11]): 0.8 nM; inhibition (Prothrombin [16]): 49%
5 | CC[C@H](C)[C@@H]1NC(=O)[C@@H]2CCCN2C(=O)[C@@H]2CCCN2C(=O)[C@H](Cc2ccc(O)cc2)NC(=O)[C@H](CO)NC(=O)[C@H](CCCNC(=N)N)NC(=O)[C@H]([C@@H](C)O)NC(=O)[C@@H]2CSSC[C@H](NC1=O)C(=O)N[C@@H](CC(N)=O)C(=O)N1CCC[C@H]1C(=O)N[C@@H](CC(N)=O)C(=O)NCC(=O)N[C@@H]([C@@H](C)O)C(=O)N2 (cyclo(CNPNGTCTRSYPPI); disulfide 1-7) |  |  |  |  |  |  | inhibition [14]: Active; inhibition [10]: 75%; inhibition (Prothrombin [16]): 62%; inhibition [8]: 26%

More lines, main results first:

Row | Ki (Prothrombin [1]) | Ki (Plasminogen [2]) | Ki (Trypsin [3]) | Ki (Kallikrein-5) | inhibition (Kallikrein-4 [5]) | inhibition [7] | Structure (SMILES) | also measured
6 | 381 nM | 121 nM | 0.03 nM |  |  |  | CC[C@H](C)[C@@H]1NC(=O)[C@@H]2CCCN2C(=O)[C@@H]2CCCN2C(=O)[C@H]([C@@H](C)CC)NC(=O)[C@H](CO)NC(=O)[C@H](CCCNC(=N)N)NC(=O)[C@H]([C@@H](C)O)NC(=O)[C@@H]2CSSC[C@H](NC1=O)C(=O)N[C@@H](Cc1ccccc1)C(=O)N1CCC[C@H]1C(=O)N[C@H](C(=O)O)CC(=O)NCC(=O)N[C@@H](CCCNC(=N)N)C(=O)N2 (GRCTRSIPPICFPD-OH; disulfide 3-11; lactam N-14) | 
7 | 214 nM | 549 nM | 0.16 nM |  |  |  | CC[C@H](C)[C@@H]1NC(=O)[C@@H]2CCCN2C(=O)[C@@H]2CCCN2C(=O)[C@H](Cc2ccc(O)cc2)NC(=O)[C@H](CO)NC(=O)[C@H](CCCNC(=N)N)NC(=O)[C@H]([C@@H](C)O)NC(=O)[C@@H]2CSSC[C@H](NC1=O)C(=O)N[C@@H](Cc1ccccc1)C(=O)N1CCC[C@H]1C(=O)N[C@H](C(=O)O)CC(=O)NCC(=O)N[C@@H](CCCNC(=N)N)C(=O)N2 (GRCTRSYPPICFPD-OH; disulfide 3-11; lactam N-14) | 
8 |  |  | 379 nM | 362 nM |  |  | CC[C@H](C)[C@@H]1NC(=O)[C@@H]2CSSC[C@H](NC(=O)[C@H]([C@@H](C)CC)NC(=O)[C@@H]3CCCN3C(=O)[C@@H]3CCCN3C(=O)[C@H]([C@@H](C)CC)NC(=O)[C@H](CO)NC(=O)[C@H](CCCNC(=N)N)NC1=O)C(=O)N[C@@H](CC(N)=O)C(=O)N1CCC[C@H]1C(=O)N[C@@H](CC(N)=O)C(=O)NCC(=O)N[C@@H](Cc1c[nH]c3ccccc13)C(=O)N2 (cyclo(CIRSIPPICNPNGW); disulfide 1-9) | Ki (Kallikrein-4 [4]): 9 nM
9 |  |  |  | 2.1 nM | Active | 41% | CC[C@H](C)[C@@H]1NC(=O)[C@@H]2CCCN2C(=O)[C@@H]2CCCN2C(=O)[C@H]([C@@H](C)CC)NC(=O)[C@H](CO)NC(=O)[C@H](CCCNC(=N)N)NC(=O)[C@H]([C@@H](C)O)NC(=O)[C@@H]2CSSC[C@H](NC1=O)C(=O)N[C@@H](CC(N)=O)C(=O)N1CCC[C@H]1C(=O)N[C@@H](CC(N)=O)C(=O)NCC(=O)N[C@@H]([C@@H](C)O)C(=O)N2 (cyclo(CNPNGTCTRSIPPI); disulfide 1-7) | inhibition [6]: 47%; inhibition [10]: 85%; Ki (Kallikrein-7 [11]): 16.8 nM; inhibition (Plasminogen [12]): 50%; Ki (Trypsin [13]): 0.7 nM; inhibition [9]: 80%; inhibition (Homo sapiens): 60%

Reference: ChEMBL document CHEMBL3621201, “Improving the Selectivity of Engineered Protease Inhibitors: Optimizing the P2 Prime Residue Using a Versatile Cyclic Peptide Library” (J Med Chem, 2015)
